Test results: ChEMBL document CHEMBL1268918, “1,3-Benzoxazole-4-carbonitrile as a novel antifungal scaffold of β-1,6-glucan synthesis inhibitors” (Bioorg Med Chem, 2010)
In brackets after ≈: the same amount, converted by molar mass. Activity calls are given as the source filed them. No cut-off for these calls is given here.

Assays:
[1] = Octanol-phosphate buffer partition coefficient, log D of the compound at pH 7.4; assay type: physicochemical
Procedure, shortened: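 Compound was shaken 30 min in equal volumes of n-octanol and phosphate-buffered saline at pH 7.4, then centrifuged at 3000 rpm for 10 min. Each layer was assayed by LC/MS, and log D was taken from the partition ratio.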

Pichia kudriavzevii [2] = assay: Antifungal activity against Candida krusei ATCC 44507 assessed as concentration required to 50% growth inhibition using alamar blue staining after 18 to 72 hrs by microdilution method; assay type: functional
Procedure, shortened: (§1)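 Serial broth microdilution in RPMI 1640 with 0.165 M MOPS. Inoculum was 1×10³–1×10⁴ cells/mL and incubation ran 18–72 h, both set per strain by growth rate, at 30 °C. MIC-2 is the lowest drug concentration giving 50% growth inhibition versus a drug-free control.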

Candida tropicalis [3] = assay: Antifungal activity against Candida tropicalis IAM 4965 assessed as concentration required to 50% growth inhibition using alamar blue staining after 18 to 72 hrs by microdilution method; assay type: functional; procedure, shortened: as §1
Nakaseomyces glabratus [4] = assay: Antifungal activity against Candida glabrata ATCC 48435 assessed as concentration required to 50% growth inhibition using alamar blue staining after 18 to 72 hrs by microdilution method; assay type: functional; procedure, shortened: as §1
[5] = Solubility in water at pH 6.8; assay type: physicochemical
[6] = Metabolic stability in human liver microsomes at 1 uM after 30 mins; assay type: ADME, Microsome; conditions: read-out: Stability
Procedure, shortened: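 Compound was preincubated with human liver microsomes (0.5 mg/mL protein) in sodium phosphate buffer pH 7.4 for 20 min at 37 °C. NADPH started the reaction, and MeOH stopped it after 30 min. Samples were centrifuged at 4 °C, and parent loss was quantified by LC/MS/MS.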

Saccharomyces cerevisiae = assay: Antifungal activity against Saccharomyces cerevisiae YPH500 assessed as concentration required to 50% growth inhibition using alamar blue staining after 18 to 72 hrs by microdilution method; assay type: functional; procedure, shortened: as §1
Candida albicans [7] = assay: Antifungal activity against Candida albicans ATCC 24433 assessed as concentration required to 50% growth inhibition using alamar blue staining after 18 to 72 hrs by microdilution method; assay type: functional; procedure, shortened: as §1
Candida albicans [8] = assay: Antifungal activity against FLCZ-resistant Candida albicans ATCC MYA-573 assessed as concentration required to 80% growth inhibition using alamar blue staining after 18 to 72 hrs by microdilution method; assay type: functional
Procedure, shortened: (§2)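 Serial broth microdilution in YPD medium (1% yeast extract, 2% peptone, […]). Starting cell density (1 × 10³–1 × 10⁴ cells/mL) and incubation time (18–72 h) were set per strain by growth speed. MIC-1 is the lowest drug concentration giving 80% growth inhibition relative to the drug-free control.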

Candida albicans [9] = assay: Antifungal activity against FLCZ-susceptible Candida albicans ATCC 90028 assessed as concentration required to 80% growth inhibition using alamar blue staining after 18 to 72 hrs by microdilution method; assay type: functional; procedure, shortened: as §2
Nakaseomyces glabratus [10] = assay: Antifungal activity against Candida glabrata ATCC 48435 assessed as concentration required to 80% growth inhibition using alamar blue staining after 18 to 72 hrs by microdilution method; assay type: functional
Procedure, shortened: (§3)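 Serial dilution in YPD medium (1% yeast extract, 2% peptone, […]), incubated at 37 °C. Inoculum was 1×10³–1×10⁴ cells/mL and incubation 18–72 h, both chosen per strain. MIC-1 is the lowest concentration giving 80% inhibition relative to a drug-free control.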

Pichia kudriavzevii [11] = assay: Antifungal activity against Candida krusei ATCC 44507 assessed as concentration required to 80% growth inhibition using alamar blue staining after 18 to 72 hrs by microdilution method; assay type: functional; procedure, shortened: as §3
Candida tropicalis [12] = assay: Antifungal activity against Candida tropicalis ATCC 44508 assessed as concentration required to 80% growth inhibition using alamar blue staining after 18 to 72 hrs by microdilution method; assay type: functional; procedure, shortened: as §3
Candida albicans [13] = assay: Antifungal activity against FLCZ-susceptible Candida albicans ATCC 90028 assessed as reduction of chitin level up to 4 ug/ml after 3 hrs by [14C]-glucose incorporation assay; assay type: functional, organism-based
Procedure, shortened: (§4)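 Exponentially growing cells were suspended in RPMI 1640 to about 0.7 A595, then drug (0–4 µg/mL) and [14C]-glucose were added. Incubation was 3 h at 30 °C with occasional shaking. Cells were heated in 3% NaOH at 80 °C for 1 h. Mannan was taken from the supernatant by Fehling's reaction, and the insoluble residue was digested overnight with Zymolyase 100T. β-1,3-glucan counts were obtained as glucan minus β-1,6-glucan.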

Candida albicans [14] = assay: Antifungal activity against FLCZ-susceptible Candida albicans ATCC 90028 assessed as reduction of mannan level up to 4 ug/ml after 3 hrs by [14C]-glucose incorporation assay; assay type: functional, organism-based; procedure, shortened: as §4
Candida albicans [15] = assay: Antifungal activity against FLCZ-susceptible Candida albicans ATCC 90028 assessed as reduction of beta-1,6-glucan level after 3 hrs by [14C]-glucose incorporation assay; assay type: functional, organism-based
Procedure, shortened: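 Exponentially growing cells suspended in RPMI 1640 to absorbance ~0.7 at 595 nm; drug and [14C]-glucose added, incubated 30 °C with occasional shaking. After 3 h, cells heated in 3% NaOH at 80 °C for 1 h; mannan taken from supernatant by Fehling's reaction; insoluble residue digested with Zymolyase 100T overnight; radioactivity per fraction measured. Tested 0.016–4 µg/mL.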

Candida albicans [16] = assay: Antifungal activity against FLCZ-susceptible Candida albicans ATCC 90028 assessed as reduction of beta-1,3-glucan level up to 4 ug/ml after 3 hrs by [14C]-glucose incorporation assay; assay type: functional, organism-based; procedure, shortened: as §4

Structure (SMILES)	logD [1]	MIC (Pichia kudriavzevii [2])	MIC (Candida tropicalis [3])	MIC (Nakaseomyces glabratus [4])	solubility [5]	remaining at 0.5 h, 1 µM [6]	MIC (Saccharomyces cerevisiae)	MIC (Candida albicans [7])	MIC (Candida albicans [8])	MIC (Candida albicans [9])	MIC (Nakaseomyces glabratus [10])	MIC (Pichia kudriavzevii [11])	MIC (Candida tropicalis [12]; read-out: MIC)	MIC (Candida tropicalis [12])	Activity (Candida albicans [13])	Activity (Candida albicans [14])	Activity (Candida albicans [15])	Activity (Candida albicans [16])
CN(C)[C@H]1CCN(c2c(-c3ccccc3)cc(C#N)c3oc(C(C)(C)C)cc23)C1	5.4	> 4 µg/mL	4 µg/mL (≈ 10.3 µM)	> 4 µg/mL	< 2 µg/mL	20%	2 µg/mL (≈ 5.16 µM)	> 4 µg/mL	–	–	–	–	–	–	–	–	–	–
Cc1c(-c2ccccc2)c(N2CC[C@H](N(C)C)C2)c2oc(N)nc2c1C#N	3.3	–	–	–	18 µg/mL (≈ 49.8 µM)	–	–	–	2 µg/mL (≈ 5.53 µM)	1 µg/mL (≈ 2.77 µM)	0.125 µg/mL (≈ 0.346 µM)	2 µg/mL (≈ 5.53 µM)	0.5 µg/mL (≈ 1.38 µM)	–	–	–	–	–
Cc1c(-c2ccccc2)c(N2CC[C@H](N(C)C)C2)c2oc(C3CCC3)nc2c1C#N	4.5	–	–	–	7 µg/mL (≈ 17.5 µM)	–	–	–	0.125 µg/mL (≈ 0.312 µM)	0.063 µg/mL (≈ 0.157 µM)	–	0.5 µg/mL (≈ 1.25 µM)	–	< 0.016 µg/mL	–	–	–	–
CN[C@H]1CCN(c2c(-c3ccccc3)c(C)c(C#N)c3nc(C(C)(C)C)oc23)C1.Cl	3.4	> 16 µg/mL	0.25 µg/mL	0.125 µg/mL	120 µg/mL	54%	0.125 µg/mL	16 µg/mL	0.25 µg/mL	0.25 µg/mL	0.125 µg/mL	> 4 µg/mL	0.063 µg/mL	–	inactive	inactive	Dose-dependent effect	inactive
OC(Cn1cncn1)(Cn1cncn1)c1ccc(F)cc1F [FLUCONAZOLE]	–	16 µg/mL (≈ 52.2 µM)	0.25 µg/mL (≈ 0.816 µM)	2 µg/mL (≈ 6.53 µM)	> 2000 µg/mL	–	4 µg/mL (≈ 13.1 µM)	0.25 µg/mL (≈ 0.816 µM)	> 128 µg/mL	0.25 µg/mL (≈ 0.816 µM)	16 µg/mL (≈ 52.2 µM)	32 µg/mL (≈ 104 µM)	0.5 µg/mL (≈ 1.63 µM)	–	–	–	–	–
Cc1c(-c2ccccc2)c(N2CC[C@H](N(C)C)C2)c2oc(C(C)(C)C)nc2c1C#N.Cl	4.6	4 µg/mL	0.063 µg/mL	≤ 0.016 µg/mL	5 µg/mL	6%	≤ 0.016 µg/mL	4 µg/mL	0.125 µg/mL	0.063 µg/mL	0.063 µg/mL	2 µg/mL	0.032 µg/mL	–	–	–	–	–
Cc1c(-c2ccccc2)c(N2CC[C@H](N(C)C)C2)c2[nH]c(C(C)(C)C)nc2c1C#N	4.7	> 16 µg/mL	2 µg/mL (≈ 4.98 µM)	0.5 µg/mL (≈ 1.25 µM)	8 µg/mL (≈ 19.9 µM)	21%	0.5 µg/mL (≈ 1.25 µM)	4 µg/mL (≈ 9.96 µM)	–	–	–	–	–	–	–	–	–	–
CN(C)[C@H]1CCN(c2c(-c3ccccc3)cc(C#N)c3oc(C(C)(C)C)nc23)C1	–	> 16 µg/mL	> 4 µg/mL	> 4 µg/mL	–	–	4 µg/mL (≈ 10.3 µM)	> 4 µg/mL	–	–	–	–	–	–	–	–	–	–
Cc1c(C#N)c2c(c(N3CC[C@H](N(C)C)C3)c1-c1ccccc1)OCC(C(C)(C)C)=N2	4.4	> 16 µg/mL	16 µg/mL (≈ 38.4 µM)	8 µg/mL (≈ 19.2 µM)	56 µg/mL (≈ 134 µM)	–	8 µg/mL (≈ 19.2 µM)	> 16 µg/mL	–	–	–	–	–	–	–	–	–	–
Cc1c(-c2ccccc2)c(N2CC[C@H](N(C)C)C2)n2nc(C(C)(C)C)nc2c1C#N	–	> 4 µg/mL	0.25 µg/mL (≈ 0.621 µM)	0.063 µg/mL (≈ 0.157 µM)	–	9%	0.063 µg/mL (≈ 0.157 µM)	> 4 µg/mL	0.5 µg/mL (≈ 1.24 µM)	0.25 µg/mL (≈ 0.621 µM)	0.125 µg/mL (≈ 0.311 µM)	8 µg/mL (≈ 19.9 µM)	0.125 µg/mL (≈ 0.311 µM)	–	–	–	–	–
CN(C)[C@H]1CCN(c2c(-c3ccccc3)cc(C#N)c3nc(C(C)(C)C)oc23)C1	3.8	16 µg/mL (≈ 41.2 µM)	0.5 µg/mL (≈ 1.29 µM)	0.25 µg/mL (≈ 0.643 µM)	16 µg/mL (≈ 41.2 µM)	8%	0.25 µg/mL (≈ 0.643 µM)	16 µg/mL (≈ 41.2 µM)	–	–	–	–	–	–	–	–	–	–
Cc1c(-c2ccccc2)c(N2CC[C@H](N(C)C)C2)c2oc(C3CC3)nc2c1C#N	3.9	–	–	–	10 µg/mL (≈ 25.9 µM)	–	–	–	0.063 µg/mL (≈ 0.163 µM)	0.063 µg/mL (≈ 0.163 µM)	0.032 µg/mL (≈ 0.0828 µM)	0.125 µg/mL (≈ 0.323 µM)	0.032 µg/mL (≈ 0.0828 µM)	–	–	–	–	–
CN(C)[C@H]1CCN(c2c(-c3ccccc3)c3c(c4nc(C5CC5)oc24)C(=O)OC3)C1	2.6	–	–	–	310 µg/mL (≈ 768 µM)	–	–	–	1 µg/mL (≈ 2.48 µM)	1 µg/mL (≈ 2.48 µM)	0.25 µg/mL (≈ 0.62 µM)	2 µg/mL (≈ 4.96 µM)	0.25 µg/mL (≈ 0.62 µM)	–	–	–	–	–
Cc1nc2c(C#N)c(C)c(-c3ccccc3)c(N3CC[C@H](N(C)C)C3)c2o1	3.3	–	–	–	120 µg/mL (≈ 333 µM)	–	–	–	2 µg/mL (≈ 5.55 µM)	2 µg/mL (≈ 5.55 µM)	0.25 µg/mL (≈ 0.694 µM)	4 µg/mL (≈ 11.1 µM)	0.25 µg/mL (≈ 0.694 µM)	–	–	–	–	–
Cc1c(-c2ccccc2)c(N2CC[C@H](N(C)C)C2)n2c(nc3ccccc32)c1C#N	–	0.125 µg/mL (≈ 0.316 µM)	0.25 µg/mL (≈ 0.632 µM)	0.063 µg/mL (≈ 0.159 µM)	5 µg/mL (≈ 12.6 µM)	–	0.004 µg/mL (≈ 0.0101 µM)	> 4 µg/mL	–	–	–	–	–	–	–	–	–	–
Cc1c(-c2ccccc2)c(N2CC[C@H](N(C)C)C2)c2oc(C3=CCCC3)nc2c1C#N	5.2	–	–	–	< 2 µg/mL	–	–	–	4 µg/mL (≈ 9.7 µM)	4 µg/mL (≈ 9.7 µM)	0.5 µg/mL (≈ 1.21 µM)	16 µg/mL (≈ 38.8 µM)	1 µg/mL (≈ 2.42 µM)	–	–	–	–	–
Cc1c(-c2ccccc2)c(N2CC[C@H](N(C)C)C2)c2oc(C3CCCC3)nc2c1C#N	4.9	–	–	–	< 2 µg/mL	–	–	–	0.125 µg/mL (≈ 0.302 µM)	0.125 µg/mL (≈ 0.302 µM)	0.032 µg/mL (≈ 0.0772 µM)	2 µg/mL (≈ 4.82 µM)	0.063 µg/mL (≈ 0.152 µM)	–	–	–	–	–
